Data reported in ChEMBL document CHEMBL1811853, “Design and evaluation of 3-aminopyrazolopyridinone kinase inhibitors inspired by the natural product indirubin” (Bioorg Med Chem, 2011).

Legend:
[1] = biological target: Ribosomal protein S6 kinase alpha-1 (Homo sapiens) (UniProt Q15418); assay: Inhibition of RSK1 at 30 uM by microfluidic mobility shift assay
Summary of the method: (§1)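 Single-concentration screen, singlicate, 30 uM final (diluted from 1 mM DMSO solutions), fluorescently tagged peptide substrate appropriate to each kinase, ATP at apparent Km for each protein. Phosphorylated and unphosphorylated peptides separated electrophoretically; conversion is the phosphorylated peak area over the sum of both peaks. No-inhibitor and no-ATP controls; H89 reference on each plate.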

[2] = biological target: RAC-beta serine/threonine-protein kinase (Homo sapiens) (UniProt P31751); assay: Inhibition of AKT2 at 30 uM by microfluidic mobility shift assay; summary of the method: as §1
[3] = biological target: RAC-alpha serine/threonine-protein kinase (Homo sapiens) (UniProt P31749); assay: Inhibition of AKT1 at 30 uM by microfluidic mobility shift assay; summary of the method: as §1
[4] = biological target: Ribosomal protein S6 kinase alpha-5 (Homo sapiens) (UniProt O75582); assay: Inhibition of MSK1 at 30 uM by microfluidic mobility shift assay; summary of the method: as §1
[5] = biological target: Mitogen-activated protein kinase 1 (Homo sapiens) (UniProt P28482); assay: Inhibition of ERK2 at 30 uM by microfluidic mobility shift assay; summary of the method: as §1
[6] = biological target: Tyrosine-protein kinase Lck (Homo sapiens, UniProt P06239); assay: Inhibition of LCK at 30 uM by microfluidic mobility shift assay; summary of the method: as §1
[7] = biological target: T1, Aurora kinase A (Homo sapiens) (UniProt O14965); assay: Inhibition of AurA at 30 uM by microfluidic mobility shift assay; summary of the method: as §1
T1 sequence (whole entry): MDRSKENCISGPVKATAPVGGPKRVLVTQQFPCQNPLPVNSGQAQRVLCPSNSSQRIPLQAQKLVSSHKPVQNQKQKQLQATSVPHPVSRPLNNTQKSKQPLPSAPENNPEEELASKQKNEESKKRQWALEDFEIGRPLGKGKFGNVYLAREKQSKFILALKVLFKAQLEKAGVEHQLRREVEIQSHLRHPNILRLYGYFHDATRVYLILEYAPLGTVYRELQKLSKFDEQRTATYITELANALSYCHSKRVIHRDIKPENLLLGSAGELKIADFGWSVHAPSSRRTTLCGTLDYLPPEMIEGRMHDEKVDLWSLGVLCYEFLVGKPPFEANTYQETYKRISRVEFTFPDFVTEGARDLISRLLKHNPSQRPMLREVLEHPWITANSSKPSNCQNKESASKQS

[8] = biological target: Proto-oncogene tyrosine-protein kinase Src (Homo sapiens, UniProt P12931); assay: Inhibition of SRC at 30 uM by microfluidic mobility shift assay; summary of the method: as §1
[9] = biological target: Insulin receptor (Homo sapiens) (UniProt P06213); assay: Inhibition of INSR at 30 uM by microfluidic mobility shift assay; summary of the method: as §1
[10] = biological target: Tyrosine-protein kinase ABL1 (Homo sapiens, UniProt P00519); assay: Inhibition of ABL at 30 uM by microfluidic mobility shift assay; summary of the method: as §1
[11] = biological target: Glycogen synthase kinase-3 beta (Homo sapiens) (UniProt P49841); assay: Inhibition of GSK3B at 30 uM by microfluidic mobility shift assay; summary of the method: as §1
[12] = biological target: Serine/threonine-protein kinase Chk2 (Homo sapiens, UniProt O96017); assay: Inhibition of CHK2 at 30 uM by microfluidic mobility shift assay; summary of the method: as §1
[13] = biological target: MAP kinase-activated protein kinase 2 (Homo sapiens, UniProt P49137); assay: Inhibition of MAPKAPK2 at 30 uM by microfluidic mobility shift assay; summary of the method: as §1
[14] = biological target: Mitogen-activated protein kinase 3 (Homo sapiens) (UniProt P27361); assay: Inhibition of ERK1 at 30 uM by microfluidic mobility shift assay; summary of the method: as §1
[15] = Inhibition of PKA at 30 uM by microfluidic mobility shift assay; summary of the method: as §1
[16] = biological target: Mitogen-activated protein kinase 14 (Homo sapiens, UniProt Q16539); assay: Inhibition of p38alpha at 30 uM by microfluidic mobility shift assay; summary of the method: as §1
[17] = biological target: T2, Serine/threonine-protein kinase Chk1 (Homo sapiens) (UniProt O14757); assay: Inhibition of CHK1 at 30 uM by microfluidic mobility shift assay; summary of the method: as §1
T2 sequence (whole entry): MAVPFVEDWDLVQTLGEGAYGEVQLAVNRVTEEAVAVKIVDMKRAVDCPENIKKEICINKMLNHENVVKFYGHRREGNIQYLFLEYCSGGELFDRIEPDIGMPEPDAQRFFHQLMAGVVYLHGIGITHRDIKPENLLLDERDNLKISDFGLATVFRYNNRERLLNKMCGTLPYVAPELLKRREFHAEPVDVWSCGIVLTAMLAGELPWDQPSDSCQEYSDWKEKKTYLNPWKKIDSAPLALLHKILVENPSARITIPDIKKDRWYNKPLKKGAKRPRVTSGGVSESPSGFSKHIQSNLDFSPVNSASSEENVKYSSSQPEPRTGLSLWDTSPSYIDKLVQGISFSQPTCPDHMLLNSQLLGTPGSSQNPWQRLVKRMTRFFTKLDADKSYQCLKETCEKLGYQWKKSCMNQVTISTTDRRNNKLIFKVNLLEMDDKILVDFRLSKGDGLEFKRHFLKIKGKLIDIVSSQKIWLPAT

[18] = biological target: T3, MAP kinase-activated protein kinase 5 (Homo sapiens) (UniProt Q8IW41); assay: Inhibition of PRAK1 at 30 uM by microfluidic mobility shift assay; summary of the method: as §1
T3 sequence (whole entry): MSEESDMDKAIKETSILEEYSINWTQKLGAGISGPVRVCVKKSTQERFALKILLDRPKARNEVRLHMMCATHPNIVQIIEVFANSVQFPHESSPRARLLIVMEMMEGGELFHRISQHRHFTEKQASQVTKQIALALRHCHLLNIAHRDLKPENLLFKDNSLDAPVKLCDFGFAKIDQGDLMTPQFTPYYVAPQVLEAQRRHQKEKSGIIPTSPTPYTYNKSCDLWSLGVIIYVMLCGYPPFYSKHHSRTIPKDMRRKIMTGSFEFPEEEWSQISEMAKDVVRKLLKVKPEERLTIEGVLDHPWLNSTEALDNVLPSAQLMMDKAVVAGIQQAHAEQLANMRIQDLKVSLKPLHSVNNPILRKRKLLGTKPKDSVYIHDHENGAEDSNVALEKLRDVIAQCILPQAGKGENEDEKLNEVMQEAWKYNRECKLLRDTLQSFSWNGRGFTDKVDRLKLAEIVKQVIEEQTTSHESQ

[19] = biological target: Tyrosine-protein kinase Fyn (Homo sapiens, UniProt P06241); assay: Inhibition of FYN at 30 uM by microfluidic mobility shift assay; summary of the method: as §1
[20] = biological target: Tyrosine-protein kinase Lyn (Homo sapiens, UniProt P07948); assay: Inhibition of LYN at 30 uM by microfluidic mobility shift assay; summary of the method: as §1
[21] = biological target: T4, Serine/threonine-protein kinase D2 (Homo sapiens) (UniProt Q9BZL6); assay: Inhibition of PKD2 at 30 uM by microfluidic mobility shift assay; summary of the method: as §1
T4 sequence (whole entry): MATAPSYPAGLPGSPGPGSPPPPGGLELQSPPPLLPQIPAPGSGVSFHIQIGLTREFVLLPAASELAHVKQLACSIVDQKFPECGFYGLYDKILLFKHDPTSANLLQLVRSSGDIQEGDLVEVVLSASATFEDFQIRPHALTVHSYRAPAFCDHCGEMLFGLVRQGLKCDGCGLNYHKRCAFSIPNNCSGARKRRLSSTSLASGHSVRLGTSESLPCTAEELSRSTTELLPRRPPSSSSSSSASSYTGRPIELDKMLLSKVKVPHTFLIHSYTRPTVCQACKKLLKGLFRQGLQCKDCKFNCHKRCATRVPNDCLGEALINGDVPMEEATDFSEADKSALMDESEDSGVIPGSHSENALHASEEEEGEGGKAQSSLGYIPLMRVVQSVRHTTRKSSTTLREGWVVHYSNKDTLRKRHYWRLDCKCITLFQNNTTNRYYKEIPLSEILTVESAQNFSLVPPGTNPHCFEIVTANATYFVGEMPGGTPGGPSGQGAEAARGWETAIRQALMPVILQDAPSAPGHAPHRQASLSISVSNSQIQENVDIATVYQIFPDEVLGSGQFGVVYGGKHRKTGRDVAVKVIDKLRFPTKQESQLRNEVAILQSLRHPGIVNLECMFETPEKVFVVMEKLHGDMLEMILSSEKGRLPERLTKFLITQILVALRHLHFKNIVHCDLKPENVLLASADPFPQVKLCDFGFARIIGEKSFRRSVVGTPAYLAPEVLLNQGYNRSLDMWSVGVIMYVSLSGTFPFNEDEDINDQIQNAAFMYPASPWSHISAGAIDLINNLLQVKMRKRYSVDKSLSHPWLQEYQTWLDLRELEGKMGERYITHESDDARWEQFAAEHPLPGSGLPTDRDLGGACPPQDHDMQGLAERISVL

Tyrosine-protein kinase Lck, sequence (P06239 2-509 limits assumed): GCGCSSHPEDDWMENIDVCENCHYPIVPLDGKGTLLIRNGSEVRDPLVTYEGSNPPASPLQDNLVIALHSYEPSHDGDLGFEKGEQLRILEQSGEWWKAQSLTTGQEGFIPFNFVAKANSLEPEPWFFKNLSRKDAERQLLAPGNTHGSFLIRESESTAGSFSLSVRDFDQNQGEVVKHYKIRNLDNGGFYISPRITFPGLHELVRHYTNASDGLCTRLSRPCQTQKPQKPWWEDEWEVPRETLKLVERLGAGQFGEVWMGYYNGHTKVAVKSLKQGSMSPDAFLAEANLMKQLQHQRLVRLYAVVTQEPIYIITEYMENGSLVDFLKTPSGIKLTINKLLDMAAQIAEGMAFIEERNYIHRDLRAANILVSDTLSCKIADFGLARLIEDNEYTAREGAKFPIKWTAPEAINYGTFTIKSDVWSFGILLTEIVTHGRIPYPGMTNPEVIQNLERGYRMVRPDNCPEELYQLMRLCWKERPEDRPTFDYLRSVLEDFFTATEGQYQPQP
RAC-beta serine/threonine-protein kinase (Homo sapiens), sequence (P31751 whole entry): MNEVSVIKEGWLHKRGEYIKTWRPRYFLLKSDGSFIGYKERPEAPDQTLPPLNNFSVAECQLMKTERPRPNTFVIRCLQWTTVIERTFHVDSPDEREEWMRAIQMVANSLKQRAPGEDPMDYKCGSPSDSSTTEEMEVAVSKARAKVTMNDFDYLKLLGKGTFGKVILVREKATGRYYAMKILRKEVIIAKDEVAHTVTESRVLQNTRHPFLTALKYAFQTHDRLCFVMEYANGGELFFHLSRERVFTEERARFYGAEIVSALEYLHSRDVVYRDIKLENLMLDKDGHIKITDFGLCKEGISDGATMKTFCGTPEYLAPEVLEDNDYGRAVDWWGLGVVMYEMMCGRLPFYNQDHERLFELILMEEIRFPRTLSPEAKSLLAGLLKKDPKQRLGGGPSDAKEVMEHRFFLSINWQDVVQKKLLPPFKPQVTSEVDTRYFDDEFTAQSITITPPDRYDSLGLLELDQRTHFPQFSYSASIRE
Mitogen-activated protein kinase 1 (Homo sapiens), sequence (P28482 whole entry): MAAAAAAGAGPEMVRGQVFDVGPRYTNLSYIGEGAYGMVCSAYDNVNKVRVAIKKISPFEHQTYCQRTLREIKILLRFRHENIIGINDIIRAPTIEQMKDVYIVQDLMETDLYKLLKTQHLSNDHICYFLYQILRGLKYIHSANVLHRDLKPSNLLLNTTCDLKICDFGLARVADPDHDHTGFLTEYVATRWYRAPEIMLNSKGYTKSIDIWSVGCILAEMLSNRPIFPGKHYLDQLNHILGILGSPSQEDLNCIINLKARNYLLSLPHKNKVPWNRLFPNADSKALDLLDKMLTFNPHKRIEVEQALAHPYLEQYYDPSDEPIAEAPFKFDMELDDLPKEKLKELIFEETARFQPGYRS
Glycogen synthase kinase-3 beta (Homo sapiens), sequence (P49841 whole entry, looked up): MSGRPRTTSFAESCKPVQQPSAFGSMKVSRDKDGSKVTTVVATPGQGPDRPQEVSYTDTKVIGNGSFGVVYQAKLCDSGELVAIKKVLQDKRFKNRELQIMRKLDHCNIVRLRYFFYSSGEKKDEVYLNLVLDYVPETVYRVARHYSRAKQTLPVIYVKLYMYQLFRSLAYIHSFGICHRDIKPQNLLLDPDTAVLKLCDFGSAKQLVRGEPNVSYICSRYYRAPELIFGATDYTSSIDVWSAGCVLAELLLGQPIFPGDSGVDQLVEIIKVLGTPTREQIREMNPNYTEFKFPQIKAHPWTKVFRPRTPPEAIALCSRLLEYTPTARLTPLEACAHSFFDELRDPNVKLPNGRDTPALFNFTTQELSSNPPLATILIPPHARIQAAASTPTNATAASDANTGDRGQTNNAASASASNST
Ribosomal protein S6 kinase alpha-1 (Homo sapiens), sequence (Q15418 whole entry): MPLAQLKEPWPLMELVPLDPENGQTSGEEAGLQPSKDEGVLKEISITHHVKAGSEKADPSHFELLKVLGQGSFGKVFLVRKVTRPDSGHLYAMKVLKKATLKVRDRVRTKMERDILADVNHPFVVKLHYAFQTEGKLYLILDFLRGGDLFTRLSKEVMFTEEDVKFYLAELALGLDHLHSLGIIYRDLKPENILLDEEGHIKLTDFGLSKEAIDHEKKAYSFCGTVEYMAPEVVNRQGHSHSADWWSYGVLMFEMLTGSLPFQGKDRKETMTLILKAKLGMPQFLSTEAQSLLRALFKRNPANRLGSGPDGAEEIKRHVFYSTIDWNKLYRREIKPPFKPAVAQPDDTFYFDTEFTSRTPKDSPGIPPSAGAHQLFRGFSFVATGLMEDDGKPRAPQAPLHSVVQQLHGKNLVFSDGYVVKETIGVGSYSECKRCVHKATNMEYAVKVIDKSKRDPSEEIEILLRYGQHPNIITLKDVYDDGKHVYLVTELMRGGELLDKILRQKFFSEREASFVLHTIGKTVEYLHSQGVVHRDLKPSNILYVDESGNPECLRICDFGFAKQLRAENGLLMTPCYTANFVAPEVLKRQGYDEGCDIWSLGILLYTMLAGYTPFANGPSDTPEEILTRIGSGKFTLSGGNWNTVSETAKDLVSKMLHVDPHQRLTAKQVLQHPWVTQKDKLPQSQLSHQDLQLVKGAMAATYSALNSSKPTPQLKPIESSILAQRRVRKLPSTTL
Proto-oncogene tyrosine-protein kinase Src, sequence (P12931 2-536 limits assumed): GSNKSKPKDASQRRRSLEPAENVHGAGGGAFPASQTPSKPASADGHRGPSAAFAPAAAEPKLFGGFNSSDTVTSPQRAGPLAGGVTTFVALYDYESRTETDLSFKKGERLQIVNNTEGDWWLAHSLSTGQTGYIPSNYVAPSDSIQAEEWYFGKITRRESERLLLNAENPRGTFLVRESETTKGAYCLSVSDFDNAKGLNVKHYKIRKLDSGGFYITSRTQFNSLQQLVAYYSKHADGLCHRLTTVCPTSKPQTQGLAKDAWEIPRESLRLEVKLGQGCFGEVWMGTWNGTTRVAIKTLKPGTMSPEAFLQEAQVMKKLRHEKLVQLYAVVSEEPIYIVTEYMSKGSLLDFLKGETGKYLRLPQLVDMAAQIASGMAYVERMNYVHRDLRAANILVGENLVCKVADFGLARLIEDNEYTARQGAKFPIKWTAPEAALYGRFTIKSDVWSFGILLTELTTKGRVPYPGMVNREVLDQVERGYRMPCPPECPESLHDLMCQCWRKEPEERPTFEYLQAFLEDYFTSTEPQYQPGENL
Serine/threonine-protein kinase Chk2, sequence (O96017 whole entry): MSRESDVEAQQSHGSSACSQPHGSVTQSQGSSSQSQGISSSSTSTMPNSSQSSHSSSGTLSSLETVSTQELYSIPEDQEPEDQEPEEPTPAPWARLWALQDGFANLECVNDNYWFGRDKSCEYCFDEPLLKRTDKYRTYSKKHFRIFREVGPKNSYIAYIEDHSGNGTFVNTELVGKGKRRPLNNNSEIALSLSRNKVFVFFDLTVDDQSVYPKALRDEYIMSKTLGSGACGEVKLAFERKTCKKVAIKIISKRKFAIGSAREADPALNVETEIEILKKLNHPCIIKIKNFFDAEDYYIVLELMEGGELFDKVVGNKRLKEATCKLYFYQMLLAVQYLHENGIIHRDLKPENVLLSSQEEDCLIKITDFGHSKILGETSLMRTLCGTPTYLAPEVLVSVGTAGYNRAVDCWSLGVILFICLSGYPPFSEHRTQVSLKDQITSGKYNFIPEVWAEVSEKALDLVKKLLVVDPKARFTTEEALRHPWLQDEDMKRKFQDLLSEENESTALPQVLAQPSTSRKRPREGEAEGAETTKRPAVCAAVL
MAP kinase-activated protein kinase 2, sequence (P49137 whole entry, looked up): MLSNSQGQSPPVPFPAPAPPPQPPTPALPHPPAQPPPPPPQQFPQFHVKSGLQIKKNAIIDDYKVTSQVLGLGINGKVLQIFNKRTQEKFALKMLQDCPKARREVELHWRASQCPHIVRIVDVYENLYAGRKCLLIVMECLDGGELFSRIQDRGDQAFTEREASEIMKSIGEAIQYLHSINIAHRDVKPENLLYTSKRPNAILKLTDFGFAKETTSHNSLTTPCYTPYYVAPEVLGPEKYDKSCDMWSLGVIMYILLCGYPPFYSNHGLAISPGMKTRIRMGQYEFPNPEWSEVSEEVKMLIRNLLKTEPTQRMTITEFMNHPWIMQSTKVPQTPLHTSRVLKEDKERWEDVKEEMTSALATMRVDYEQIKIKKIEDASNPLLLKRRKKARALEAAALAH
Tyrosine-protein kinase Fyn, sequence (P06241 2-537 limits assumed): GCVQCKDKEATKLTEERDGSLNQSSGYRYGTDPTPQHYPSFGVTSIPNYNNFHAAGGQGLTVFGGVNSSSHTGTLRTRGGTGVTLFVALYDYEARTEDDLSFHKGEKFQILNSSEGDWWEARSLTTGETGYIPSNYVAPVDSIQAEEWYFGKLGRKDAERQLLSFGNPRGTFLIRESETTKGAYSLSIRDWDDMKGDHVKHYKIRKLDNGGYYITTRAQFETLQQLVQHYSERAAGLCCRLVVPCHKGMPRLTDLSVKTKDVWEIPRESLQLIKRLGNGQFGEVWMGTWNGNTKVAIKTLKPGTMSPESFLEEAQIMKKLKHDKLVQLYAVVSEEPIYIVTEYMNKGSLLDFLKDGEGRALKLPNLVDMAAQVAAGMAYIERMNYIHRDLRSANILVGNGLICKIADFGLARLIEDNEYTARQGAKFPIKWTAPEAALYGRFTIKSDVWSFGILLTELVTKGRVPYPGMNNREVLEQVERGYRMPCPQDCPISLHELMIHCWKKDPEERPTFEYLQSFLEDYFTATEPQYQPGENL
Mitogen-activated protein kinase 3 (Homo sapiens), sequence (P27361 whole entry): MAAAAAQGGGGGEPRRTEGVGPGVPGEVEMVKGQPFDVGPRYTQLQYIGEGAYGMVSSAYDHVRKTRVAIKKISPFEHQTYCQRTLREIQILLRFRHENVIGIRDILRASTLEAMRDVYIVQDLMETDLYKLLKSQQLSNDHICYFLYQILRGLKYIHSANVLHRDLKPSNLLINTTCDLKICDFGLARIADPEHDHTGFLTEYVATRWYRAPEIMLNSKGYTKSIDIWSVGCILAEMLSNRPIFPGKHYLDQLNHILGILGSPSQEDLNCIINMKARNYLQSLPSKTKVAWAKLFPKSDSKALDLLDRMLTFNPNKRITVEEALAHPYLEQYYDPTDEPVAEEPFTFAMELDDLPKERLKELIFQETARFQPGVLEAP

| inhibition [1] [%] | inhibition [2] [%] | inhibition [3] [%] | inhibition [4] [%] | inhibition [5] [%] | inhibition [6] [%] | inhibition [7] [%] | inhibition [8] [%] | inhibition [9] [%] | inhibition [10] [%] | inhibition [11] [%] | inhibition [12] [%] | inhibition [13] [%] | inhibition [14] [%] | inhibition [15] [%] | inhibition [16] [%] | inhibition [17] [%] | inhibition [18] [%] | inhibition [19] [%] | inhibition [20] [%] | Structure (SMILES) | further results |
| --- | --- | --- | --- | --- | --- | --- | --- | --- | --- | --- | --- | --- | --- | --- | --- | --- | --- | --- | --- | --- | --- |
| 30 | 7 | 17 | 74 | 7 | 44 | 72 | 45 | 0 | 24 | 73 | 23 | 1 | 15 | 71 | -3 | 13 | 5 | 43 | 51 | Cc1cc2[nH]nc(N)c2c(N2CCOCC2)n1 |  |
| 1 | -2 | 0 | -2 | 2 | 4 | 3 | 3 | -3 | 2 | 6 | 3 | -2 | 6 | 1 | 2 | 10 | 9 | 2 | 1 | Cc1cc2c(cn1)c(N)nn2C | inhibition [21]: -3% |
| 4 | -7 | 1 | 10 | 6 | 12 | 10 | 7 | -2 | 7 | 7 | 4 | 7 | 4 | 2 | 10 | -1 | 10 | 7 | 8 | Cc1cc2nn(-c3ccccc3)c(N)c2c(N2CCCCC2)n1 | inhibition [21]: 5% |
| 11 | -3 | -1 | 13 | 4 | 6 | 31 | 6 | 5 | 11 | 9 | 7 | 7 | 8 | 19 | 2 |  | 13 | 3 | 8 | Cc1cc2[nH]nc(N)c2cn1 | inhibition [21]: 25% |
| 23 | 0 | 6 | 7 | 1 | 6 | 41 | 4 | -2 | 19 | 8 | 4 | 7 | 13 | 6 | 4 |  | 17 | 8 | 11 | Cc1cc2c(c(N)nn2C)c(N2CCCCC2)n1 | inhibition [21]: 16% |
| -3 | 1 | 2 | 2 | 0 | 11 | 13 | 5 | 2 | 4 | 13 | 12 | 11 | 4 | 8 | -5 | 2 | 1 | 4 | 5 | Cc1cc2[nH]ncc2c(=O)[nH]1 |  |
|  |  |  |  |  |  | 71 | 18 | 3 | 8 | 10 |  | 41 |  | 100 | 5 |  | 37 |  |  | O=S(=O)(NCCNC/C=C/c1ccc(Br)cc1)c1cccc2cnccc12 |  |
| -3 | 3 | -1 | -2 | 1 | 13 | 3 | 9 | 3 | 19 | 4 | 7 | 1 | 5 | 4 | 55 | 6 | 2 | 13 | 29 | Nc1c2cnc(-c3ccccc3)cc2nn1-c1ccccc1 |  |
